In ChEMBL document CHEMBL1131166, “Bisphenols that stimulate cells to release alkali metal cations: a structure-activity study” (1998):

Assays:
Type in all cases: functional, Cercopithecidae
COS-7 [1] = assay: (§1) Fraction of total radioactivity [86Rb] remaining with the compound at a concentration of 10 uM in COS-7 cells
Outline: (§2)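 COS-7 cells grown in DMEM + 10% FCS to 85–98% confluence, loaded ~4 μCi 86RbCl in BSS (HEPES, pH 7.2) 90 min at 37 °C, washed thrice ice-cold BSS, reincubated 37 °C with medium replaced every 10 min; compound (DMSO stock diluted ≥5000-fold in BSS) present 40 min from 20 min. Cell-retained 86Rb at 60 min as fraction of initial total (cells + media); mean ± SD, three experiments.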

COS-7 [2] = assay: Fraction of total radioactivity [86Rb] remaining with the compound at a concentration of 1 uM in COS-7 cells; outline: as §2
COS-7 [3] = assay: Fraction of total radioactivity [86Rb] remaining with the compound at a concentration of 0.1 uM in COS-7 cells and value; outline: as §2
COS-7 [4] = assay: Fraction of total radioactivity [86Rb] remaining with the compound at a concentration of 0.01 uM in COS-7 cells; outline: as §2
COS-7 [5] = assay: Fraction of total radioactivity [86Rb] remaining with the compound at a concentration of 0 uM in COS-7 cells; outline: as §2
COS-7 [6] = assay: as §1; remark: listed apart in the source
Outline: (§3)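 COS-7 cells grown in DMEM with 10% FCS at 37 °C under 5% CO2 until 85–98% confluent. Loaded with about 4 μCi ⁸⁶RbCl in HEPES BSS (pH 7.2) for 90 min at 37 °C, then washed in ice-cold BSS. Reincubated at 37 °C with medium changed every 10 min; compound in BSS (DMSO ≥5000-fold diluted) given for the last 40 min. Read-out is the cell-retained fraction of total ⁸⁶Rb at 60 min by scintillation counting, mean ± SD of three experiments.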

COS-7 [7] = assay: Fraction of total radioactivity [86Rb] remaining with the compound at a concentration of 0.1 uM in COS-7 cells; outline: as §3

## Oc1ccc(Cc2ccc(O)cc2)cc1
COS-7 [1]
  Fraction of accumulated 86Rb remaining.: 0.581

## Oc1ccc2ccccc2c1-c1c(O)ccc2ccccc12
COS-7 [1]
  Fraction of accumulated 86Rb remaining.: 0.565

## OCCOc1ccc(C2(c3ccc(OCCO)cc3)c3ccccc3-c3ccccc32)cc1
COS-7 [1]
  Fraction of accumulated 86Rb remaining.: 0.486

## Nc1ccc(C2(c3ccc(N)cc3)c3ccccc3-c3ccccc32)cc1
COS-7 [1]
  Fraction of accumulated 86Rb remaining.: 0.419

## Oc1ccc(C2(c3ccc(O)cc3)c3ccccc3-c3ccccc32)cc1
COS-7 [2]
  Fraction of accumulated 86Rb remaining.: 0.006
COS-7 [3]
  Fraction of accumulated 86Rb remaining.: 0.147
COS-7 [4]
  Fraction of accumulated 86Rb remaining.: 0.532
COS-7 [1]
  Fraction of accumulated 86Rb remaining.: 0.003
COS-7 [5]
  Fraction of accumulated 86Rb remaining.: 0.556

## Oc1ccc(-c2ccc(O)cc2)cc1
COS-7 [6]
  Fraction of accumulated 86Rb remaining.: 0.604

## O=C1OC(c2ccc(O)cc2)(c2ccc(O)cc2)c2ccccc21 [PHENOLPHTHALEIN]
COS-7 [2]
  Fraction of accumulated 86Rb remaining.: 0.234
COS-7 [7]
  Fraction of accumulated 86Rb remaining.: 0.472
COS-7 [4]
  Fraction of accumulated 86Rb remaining.: 0.461
COS-7 [1]
  Fraction of accumulated 86Rb remaining.: 0.091
COS-7 [5]
  Fraction of accumulated 86Rb remaining.: 0.503
